# Compound activity: PubChem BioAssay, The Scripps Research Institute Molecular Screening Center
# GSTO1 counter = inhibitors of recombinant GSTO1, primary screen, counter-screen for RBBP9 inhibitor project, biochemical, fluorescence polarization | hit rate 1.1% among 300,000 | Glutathione S-transferase omega-1 (Homo sapiens), P78417 | activity-based probe fluorescence polarization | inhibition, % at 5.96 µM;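 active means inhibition above the campaign mean inhibition plus 3 SD, cut at about 35% in these data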;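 further: 0% = GSTO1-1 with DMSO and 100% = wells lacking GSTO1-1 enzyme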
# CTSL1 counter = Fasciola hepatica cathepsin L1 inhibitors, primary screen, counter-screen for PFM18AAP inhibitor project, biochemical, QFRET, fluorogenic peptide substrate; recombinant F. hepatica cathepsin L1, Z-Leu-Arg-MCA fluorescence; inhibition, % at 5.96 µM; hit rate 0.49% among 300,000; AID 1906, 2009;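 active means inhibition above the mean of all tested compounds plus 3 SD, set per screening campaign, cut at about 17% in these data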;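 further: 0% = plate median of test compound wells and 100% = 1 µM Z-Phe-Ala-diazomethylketone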
# PAD4 FP inh = human PAD4 inhibitors, primary screen, biochemical, fluorescence polarization, 1536-well format | Protein-arginine deiminase type-4 (Homo sapiens), Q9UM07 | recombinant PAD4, RCA probe fluorescence polarization | inhibition, % at 6.36 µM | hit rate 0.41% among 330,000;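 active means percent inhibition above a cutoff equal to the mean of all tested compounds plus 3 SD, cut at about 15% in these data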;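 further: 0% = PAD4 with RCA probe and DMSO and 100% = probe without PAD4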
# TDP2 absorb = human TDP2 enzyme inhibitors, primary screen, biochemical, epi absorbance, recombinant enzyme. Tyrosyl-DNA phosphodiesterase 2 (Homo sapiens), O95551. T5PNP hydrolysis, p-nitrophenol absorbance 415 nm. inhibition, % at 12.8 µM. hit rate 0.34% among 370,000. AID 720702, 2013;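 active means inhibition above the mean of all tested compounds plus 3 SD, set per campaign, cut at about 25% in these data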;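 further: 0% = DMSO with enzyme and 100% = buffer with substrate but no TDP2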
# Target sequence (O95551 whole entry, looked up): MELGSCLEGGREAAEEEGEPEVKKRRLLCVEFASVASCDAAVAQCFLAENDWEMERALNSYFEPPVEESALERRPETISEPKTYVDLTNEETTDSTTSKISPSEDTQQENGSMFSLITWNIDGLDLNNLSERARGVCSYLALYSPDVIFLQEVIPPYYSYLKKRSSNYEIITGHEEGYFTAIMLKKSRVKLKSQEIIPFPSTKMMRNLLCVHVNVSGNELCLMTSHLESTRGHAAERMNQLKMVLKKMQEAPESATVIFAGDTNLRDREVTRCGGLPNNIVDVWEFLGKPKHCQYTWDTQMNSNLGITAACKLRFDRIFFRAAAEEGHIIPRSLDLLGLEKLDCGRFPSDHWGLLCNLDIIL
#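 Incubation: 2 h at 37 °C; Test system: recombinant human TDP2; Quantity: enzyme 120 nM; Read-out basis: percent inhibition; Medium: 50 mM Tris-HCl pH 7.5 with Mg2+, KCl, DTT, BSA; Repeats: single replicate; Compound: 12.8 µM single point, 1% DMSO; Signal: epi absorbance; Reagent: 5 mM T5PNP chromogenic substrate; Benchmarks: no-enzyme high, DMSO-plus-enzyme low.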
# * = called active by the depositor; nt = no result given. Hits are enriched below; roughly 1.4% of the tested compounds scored in any of these assays.
SMILES,GSTO1 counter,CTSL1 counter,PAD4 FP inh,TDP2 absorb
CCOC(=O)[C@]12CCCC=C1N(CCCOC)C(=O)[C@@H]2CC(=O)N1CCCCC1,nt,nt,nt,3.0
CCc1nnc(NC(=O)CSc2nc3cccnc3n2Cc2ccccc2)s1,36.1*,1.3,0.3,0.6
COc1ccc(OCC(=O)O/N=C(\N)Cc2ccc(Cl)cc2)cc1,4.6,29.7*,-3.5,-7.6
CCOC(=O)C(C(=O)OCC)N(C#N)c1nc(N(C)C)nc(N(C)C)n1,-1.6,64.6*,0.1,17.6
O=c1c2ccccc2sn1-c1ccc(S(=O)(=O)N2CCCC2)cc1,3.2,-4.9,22.7*,-7.9
CCCn1c(=O)c(C(=O)OCC)c(O)c2cc(Br)ccc21,1.5,-0.8,-0.6,0.5
O=C(NCCN1CCOCC1)c1ccc2c(c1)N(Cc1ccccc1)C(=O)CS2,3.0,32.0*,-4.0,9.1
CCCN(Cc1cc(=O)[nH]c2ccccc12)C(=O)CC,0.5,2.3,2.3,-0.3
O=C1c2ccccc2C(=O)N1CCN1CCOCC1,-3.8,1.5,-3.6,-6.0
COC(=O)c1ccccc1NC(=O)CSc1nc(C)cc(C)n1,6.7,1.2,-3.0,6.7
Oc1ccc(/C=N/Nc2ccnc3cc(Cl)ccc23)c(O)c1O,26.3,1.9,2.5,0.0
CC(=O)c1cc2c(O)c(O)ccc2o1,37.0*,-1.2,-1.8,-14.0
C=CC[C@@H]1NN2C(=O)[C@@H](CCCC)[C@@H]3c4cc5ccccc5cc4C=NN3[C@@H]2c2cc3ccccc3cc21,nt,nt,nt,-7.5
Cc1cc(/C=N/NC(N)=S)c(C)n1-c1ccc(Br)cc1,1.2,41.8*,-6.5,5.0
CCN(CCO)c1nc(SC)nc2c1sc1nc(-c3ccco3)c3c(c12)CCC3,0.5,17.5*,-1.8,nt
COc1ccc(N=Cc2nc(-c3ccccc3)oc2OC(C)=O)cc1,12.5,20.5*,1.9,-2.5
COc1ccccc1N1C(=O)c2ccc(C(=O)Nc3ccc(F)cc3)cc2C1=O,-4.9,5.1,-2.0,-10.2
COc1cccc(C(=O)NNC2OC(CO)C(O)C2O)c1 (stereo unspecified),2.8,18.7*,-5.3,-9.3
CC(=O)Nc1ccc2c(c1)C(=O)N(C)[C@H]1CC[C@H](CC(=O)NCc3ccc(F)cc3)O[C@@H]1CO2,nt,nt,nt,-3.4
Fc1ccc(-c2n[nH]c(=S)n2N=Cc2ccc(OCc3ccccc3)cc2)cc1,nt,nt,nt,-3.0
CC(=O)Nc1ccc2c(=O)n(-c3ccccc3)sc2c1,nt,nt,nt,6.1
Cc1ccnc(SCc2cc(=O)c(OC(=O)c3ccc(C#N)cc3)co2)n1,nt,nt,nt,-1.8
COc1cccc(C(=O)NC(=S)Nc2ccccc2N2CCCC2)c1,24.1,23.4*,-2.4,8.6
COC(=O)C1C(O)C(C)C(O)C(C)(O)/C=C\C=C(/C)C(=O)Nc2c(C)c(OC(C)=O)c3c(c2O)C(=O)C(C)=C2OCOC(=C23)/C(C)=C/C(C)(O)C(O)C(C)C1O (stereo unspecified),58.7*,2.2,-1.8,14.9
N/C(=N/OC(=O)c1cccc([N+](=O)[O-])c1)c1cccc([N+](=O)[O-])c1,-3.0,1.7,-3.1,-6.8
SMILES,GSTO1 counter,CTSL1 counter,PAD4 FP inh,TDP2 absorb
O=c1c2ccccc2sn1-c1cccc(Cl)c1,nt,nt,nt,-15.7
COc1ccc(/C=C2/C(=O)N(c3ccccc3)N=C2C)cc1OC,nt,nt,nt,76.8*
Cc1cc(C)cc(NC(=S)Nc2cccc3cnccc23)c1,nt,nt,nt,8.6
COc1ccc(N2CCN(C(=O)C(NC(=O)c3c(F)cccc3F)C(C)C)CC2)cc1 (stereo unspecified),-0.6,25.5*,-1.8,-6.6
O=C1S/C(=C/c2ccc(N3CCOCC3)o2)C(=O)N1Cc1c(F)cccc1Cl,3.4,49.3*,-1.9,-6.3
O=c1ccc(-c2ccc(S(=O)(=O)Nc3cccc([N+](=O)[O-])c3)s2)n[nH]1,-21.5,21.4*,0.6,-3.1
[N-]=[N+]=CC(=O)C(Cc1ccccc1)N1C(=O)c2ccccc2C1=O (stereo unspecified),18.0,25.7*,-2.7,-7.7
COc1cccc2c1C(=O)C=C(C)C2=O,39.9*,10.3,-6.2,0.3
COc1ccc(Oc2cccc3c2S(=O)(=O)N(C2CC2)C[C@@H](COCc2ccccc2)O3)cc1,nt,nt,nt,-4.3
CC(C)Oc1ccc(CCC(=O)N/N=C/c2ccc3c(c2)OCO3)cc1,25.2,4.7,1.4,-12.3
COC(=O)[C@H](Cc1ccccc1)NC(=O)N1Cc2ccccc2C[C@H]1C(=O)OC,2.5,-2.9,-4.6,-6.5
